According to ChEMBL document CHEMBL4359835, “Design, Synthesis, and Anti-RNA Virus Activity of 6'-Fluorinated-Aristeromycin Analogues” (J Med Chem, 2019):

Columns and labels:
[1] = […] CHIKV LS3 infected in African green monkey Vero E6 cells assessed as reduction in virus-induced cytopathic effect measured after 96 hrs post-infection by MTS assay; conditions: Chikungunya virus, LS3, Vero C1008, 96 h
[2] = (§1) Cytotoxicity against African green monkey Vero E6 cells assessed as reduction in cell viability measured after 72 hrs by MTS assay; type: cell-based, Vero C1008; conditions: chlorocebus sabaeus, Vero E6 cells (Vero C1008)
In short: (§2)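 Uninfected Vero E6 cells (10 000/well) were exposed to compound for 72 h, in parallel with SARS-CoV CPE assays. Eight concentrations in quadruplicate; CC50 by nonlinear regression.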

[3] = […]; type: cell-based; conditions: Middle East respiratory syndrome-related coronavirus, EMC/2012, Vero, 72 h
Vero [4] = assay: Cytotoxicity against African green monkey Vero cells assessed as reduction in cell viability measured after 72 hrs by MTS assay; type: cell-based; conditions: chlorocebus sabaeus
In short: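 Uninfected Vero cells (20 000/well) were incubated with compound for 72 h, alongside MERS-CoV assays. Viability by MTS for 2–2.5 h, formaldehyde fixation, then A495 relative to untreated controls. Eight concentrations, quadruplicate; CC50 from nonlinear regression.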

Vero C1008 = assay: as §1; type: cell-based; conditions: chlorocebus sabaeus, vero c1008, 72 h; in short: as §2
[5] = […]; design: species or system SARS coronavirus Frankfurt 1; conditions: Severe acute respiratory syndrome-related coronavirus, Vero C1008, 72 h
Adenosylhomocysteinase = Adenosylhomocysteinase (Homo sapiens, UniProt P23526); assay: Inhibition of human placental SAH hydrolase expressed in Escherichia coli JM109 using SAH as substrate preincubated for 10 mins followed by SAH addition and measured after 20 mins by […] reagent-based spectrophotometric method
Adenosylhomocysteinase, sequence (P23526 whole entry): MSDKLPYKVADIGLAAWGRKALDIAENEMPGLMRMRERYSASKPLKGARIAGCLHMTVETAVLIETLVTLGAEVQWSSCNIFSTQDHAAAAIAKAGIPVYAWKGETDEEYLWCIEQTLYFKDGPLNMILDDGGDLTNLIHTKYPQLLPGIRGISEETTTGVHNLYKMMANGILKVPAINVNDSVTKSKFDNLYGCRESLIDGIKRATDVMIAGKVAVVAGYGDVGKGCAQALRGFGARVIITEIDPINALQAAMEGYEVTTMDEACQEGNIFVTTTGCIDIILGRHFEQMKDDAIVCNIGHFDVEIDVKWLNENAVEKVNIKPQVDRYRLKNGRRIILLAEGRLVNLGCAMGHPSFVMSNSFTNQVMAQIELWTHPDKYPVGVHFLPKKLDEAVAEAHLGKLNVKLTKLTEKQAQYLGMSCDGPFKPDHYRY

Vero [6] = assay: Cytotoxicity against African green monkey Vero cells assessed as reduction in cell viability measured after 96 hrs by MTS assay; type: cell-based; conditions: chlorocebus sabaeus
In short: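 Uninfected Vero CCL81 cells (5000/well) were treated for 96 h in parallel with ZIKV CPE assays. Eight concentrations, quadruplicate; CC50 by nonlinear regression.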

[7] = Selectivity index, ratio of CC50 for African green monkey Vero cells to EC50 for inhibition of RNA-dependent RNA polymerase in ZIKV SL0612 infected in African green monkey Vero cells assessed as reduction in virus-induced cytopathic effect; type: toxicity; conditions: read-out: Ratio CC50/EC50
In short: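 Vero CCL81 cells (5000/well) received ZIKV at MOI 0.05 in compound-containing infection medium. MTS was read at 96 hpi (A495, relative to uninfected), with uninfected cells run in parallel for CC50. Eight concentrations, quadruplicate; nonlinear regression; SI = CC50/EC50.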

[8] = Selectivity index, ratio of CC50 for African green monkey Vero E6 cells to EC50 for inhibition of RNA-dependent RNA polymerase in CHIKV LS3 infected in African green monkey Vero E6 cells assessed as reduction in virus-induced cytopathic effect; type: toxicity, Vero C1008; conditions: read-out: Ratio CC50/EC50
In short: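 Vero E6 cells (5000/well) were infected with CHIKV at MOI 0.005 in EMEM/25 mM HEPES/2% FCS containing compound. CPE was read by MTS at 96 hpi (A495, relative to uninfected). Uninfected cells were tested in parallel for CC50. Eight concentrations, quadruplicate; EC50 and CC50 by nonlinear regression; SI = CC50/EC50.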

[9] = Selectivity index, ratio of CC50 for African green monkey Vero E6 cells to EC50 for inhibition of RNA-dependent RNA polymerase in SARS-CoV Frankfurt1 infected in African green monkey Vero E6 cells assessed as reduction in virus-induced cytopathic effect; type: toxicity, Vero C1008; conditions: read-out: Ratio CC50/EC50
Chikungunya virus = assay: Antiviral activity against CHIKV LS3 infected in African green monkey Vero E6 cells assessed as log reduction in viral titer measured after 30 hrs post infection by plaque assay; type: functional, Vero C1008
[10] = Partition coefficient, log P of the compound in liquid/aqueous phase by pH-metric method; type: physicochemical; conditions: octanol/water
SARS-CoV = assay: Antiviral activity against SARS-CoV Frankfurt1 infected in African green monkey Vero E6 cells assessed as log reduction in viral titre at >0.3 uM measured at 48 hrs post infection by plaque assay; type: functional, Severe acute respiratory syndrome-related coronavirus, Frankfurt 1, Vero C1008
[11] = tested on: Middle East respiratory syndrome-related coronavirus; assay: Antiviral activity against MERS-CoV EMC/2012 infected in African green monkey Vero cells assessed as log reduction in virus titre at >0.3 uM measured after 48 hrs viral infection by plaque assay; type: functional
Zika virus = assay: Antiviral activity against ZIKV SL0612 infected in African green monkey Vero cells assessed as log reduction in viral titre up to 1.5 uM measured at 48 hrs post infection by plaque assay; type: functional
In short: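 Vero E6 cells (7.5 × 10^4/well) adhered overnight in DMEM/8% FCS. ZIKV infection was at MOI 1 for 2 h at 37 °C in EMEM/2% FCS with compound (0–1.5 μM), followed by washing and 48 h in compound-containing medium. Supernatant titre was read by plaque assay on Vero CCL81. Duplicates in two independent experiments (n = 4).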

[12] = Selectivity index, ratio of CC50 for African green monkey Vero cells to EC50 for inhibition of RNA-dependent RNA polymerase in MERS-CoV EMC/2012 infected in African green monkey Vero cells assessed as reduction in virus-induced cytopathic effect; type: toxicity; conditions: read-out: Ratio CC50/EC50

| SMILES | EC50 [1] | CC50 at 72 h [2] | EC50 [3] | CC50 (Vero [4]) | CC50 (Vero C1008) | EC50 [5] | IC50 (Adenosylhomocysteinase) | CC50 (Vero [6]) | selectivity ratio [7] | selectivity ratio [8] | selectivity ratio [9] | FC (Chikungunya virus) | logP [10] | FC (SARS-CoV) | FC [11] | FC (Zika virus) | selectivity ratio [12] |
| --- | --- | --- | --- | --- | --- | --- | --- | --- | --- | --- | --- | --- | --- | --- | --- | --- | --- |
| Nc1ncnc2c1ncn2[C@H]1[C@H](O)[C@H](O)[C@@H](CO)[C@@H]1F | 0.53 µM | – | – | – | – | – | – | – | – | – | – | – | – | – | – | – | – |
| Nc1ncnc2c1ncn2[C@H]1[C@H](O)[C@H](O)[C@@H](CO)[C@H]1F | > 100 µM | > 100 µM | 0.2 µM | 0.6 µM | – | – | – | – | – | – | – | – | – | – | – | – | – |
| O=c1ccn([C@H]2[C@H](O)[C@H](O)[C@@H](CO)[C@H]2F)c(=O)[nH]1 | > 100 µM | – | > 100 µM | – | > 100 µM | > 100 µM | > 100 µM | – | – | – | – | – | – | – | – | – | – |
| Nc1ccn([C@H]2[C@H](O)[C@H](O)[C@@H](CO)C2(F)F)c(=O)n1 | > 100 µM | – | > 50 µM | > 50 µM | > 100 µM | > 100 µM | > 100 µM | > 100 µM | – | – | – | – | – | – | – | – | – |
| CNc1ncnc2c1ncn2[C@H]1[C@H](O)[C@H](O)[C@@H](CO)[C@H]1F | > 100 µM | – | > 50 µM | > 50 µM | > 100 µM | > 100 µM | 4.39 µM | > 100 µM | – | – | – | – | – | – | – | – | – |
| CC(C)OC(=O)[C@H](C)N[P@](=O)(OC[C@@H]1[C@@H](O)[C@@H](O)[C@H](n2ccc(=O)[nH]c2=O)[C@@H]1F)Oc1ccccc1 | > 100 µM | – | > 50 µM | > 50 µM | > 100 µM | > 100 µM | > 100 µM | > 100 µM | – | – | – | – | – | – | – | – | – |
| CC(C)OC(=O)[C@H](C)N[P@](=O)(OC[C@@H]1[C@@H](O)[C@@H](O)[C@H](n2ccc(=O)[nH]c2=O)C1(F)F)Oc1ccccc1 | > 100 µM | – | > 50 µM | > 50 µM | > 100 µM | > 100 µM | > 100 µM | > 100 µM | – | – | – | – | – | – | – | – | – |
| CC(C)OC(=O)[C@H](C)N[P@](=O)(OC[C@@H]1[C@@H](O)[C@@H](O)[C@H](n2cnc3c(N)ncnc32)C1(F)F)Oc1ccccc1 | 1.95 µM | 12.5 to 25 µM | 9.3 µM | > 50 µM | – | 6.8 µM | > 100 µM | > 25 µM | > 14.3 | > 6.4 | > 3.7 | – | – | – | – | – | – |
| CNc1ncnc2c1ncn2[C@H]1[C@H](O)[C@H](O)[C@@H](CO)C1(F)F | > 100 µM | – | > 50 µM | 12.5 µM | > 100 µM | > 100 µM | 0.76 µM | > 100 µM | – | – | – | – | – | – | – | – | – |
| O=c1ccn([C@H]2[C@H](O)[C@H](O)[C@@H](CO)[C@@H]2F)c(=O)[nH]1 | > 100 µM | – | > 100 µM | > 100 µM | – | > 100 µM | > 100 µM | > 100 µM | – | – | – | – | – | – | – | – | – |
| Nc1ncnc2c1ncn2[C@H]1[C@H](O)[C@H](O)[C@@H](CO)C1(F)F | 0.13 µM | 1.25 to 5.9 µM | 0.2 µM | 3.2 µM | – | 0.5 µM | 1.06 µM | > 2.5 µM | > 9.6 | > 9.6 | 11.8 | >2 | 0.02 | 1.5 | 2.5 | 1 | 16 |
| O=c1ccn([C@H]2[C@H](O)[C@H](O)[C@@H](CO)C2(F)F)c(=O)[nH]1 | > 100 µM | – | > 50 µM | > 50 µM | > 100 µM | > 100 µM | > 100 µM | > 100 µM | – | – | – | – | – | – | – | – | – |
| Nc1ccn([C@H]2[C@H](O)[C@H](O)[C@@H](CO)[C@H]2F)c(=O)n1 | > 100 µM | – | > 100 µM | > 100 µM | > 100 µM | > 100 µM | > 100 µM | > 100 µM | – | – | – | – | – | – | – | – | – |
| Nc1ncnc2c1ncn2[C@@H]1C[C@H](CO)[C@@H](O)[C@H]1O [ARISTEROMYCIN] | 0.8 µM | 2.4 to 6.3 µM | > 50 µM | 2 µM | – | > 50 µM | – | 2.4 µM | – | – | – | – | – | – | – | – | – |
